B1: tRNA (parent)
chain: GUUCCGUUGGCGUAAUGGUAACGCGUCUCCCUCCUAAGGAGAAGACUGCGGGUUCGAGUCCCGUACGGAACG

Variants of: B1
Assay: yeast fitness, log relative to wild type (ln ratio); higher = fitter; tRNA-Arg(CCU), competitive growth, 37 C, 1 M NaCl
Method in brief: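 Variants were counted by 125 bp paired-end Illumina sequencing after pools of a combinatorial tRNA-Arg(CCU) library, held on a HIS3 centromeric plasmid in BY4742 lacking the chromosomal gene, grew ~6.5 generations (~26.5 h) in SC-HIS 1M NaCl at 37 °C. Each genotype's fitness is the natural log of its generations relative to the wild type's. Generations were OD-scaled log2 output/input frequencies, inverse-variance weighted over replicates.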

| Variant | yeast fitness (ln) |
| --- | --- |
| U2G C27U C46U C66A A70U | -0.143 |
| G1A U2G C27U C46U C66U A69G A70G C71U | -0.267 |
| G1A C27U C46U C66A A69G A70G | -0.248 |
| U2C G6A C27U A43C A70G C71U | -0.156 |
| G1A G6A C66A A70U C71U | -0.163 |
| C66A A69G A70G C71U | -0.0757 |
| G1A C27U A43C C66A A69G A70U C71U | -0.431 |
| G1A U2C G6U C46U C66A A69G A70G C71U | -0.0207 |
| G1A U2G C27U A43C A70G C71U | -0.246 |
| G1A U2G G6A A43C A69G A70G C71U | -0.29 |
| G6A C27U C66A A70U | -0.107 |
| G1A U2G G6U C46U C66U | -0.14 |
| U2C C27U A69G A70G | -0.0516 |
| U2C G6U C27U A43C A70G | -0.18 |
| G1A A69G A70G | -0.137 |
| U2G C27U A69G A70U | -0.0281 |
| U2G G6U A43C C66U A69G A70G C71U | -0.411 |
| U2G G6A C66U A70U C71U | -0.0405 |
| G6U C27U C46U A69G A70U | -0.292 |
| G1A U2G G6U C27U A43C C46U C66U A69G A70U | -0.451 |
| G1A U2G G6A C46U C66U A70G | -0.11 |

| Variant | yeast fitness (ln) |
| --- | --- |
| G1A U2G C66U C71U | -0.201 |
| U2G G6A C46U C66U A69G A70U C71U | -0.385 |
| G1A U2C G6A C27U C46U | -0.0428 |
| A69G A70G C71U | -0.222 |
| G1A U2G C27U A43C C46U C71U | -0.0914 |
| U2C G6A A43C C66U A70U C71U | -0.305 |
| G1A U2C C46U C66U A70G C71U | -0.01 |
| G6U C27U C46U C66A A69G A70G | -0.243 |
| U2G G6U C27U A70U C71U | -0.227 |
| G1A U2G G6U C27U C66U | -0.38 |
| U2G G6A C27U C46U | -0.0462 |
| U2G A43C A69G A70G | -0.0982 |
| U2G G6A C27U C46U A69G | -0.149 |
| G1A U2G C46U | -0.0473 |
| G6A C46U A70U | -0.237 |
| U2C G6U C46U C66U A69G A70G | -0.066 |
| G1A U2G A43C C46U C66U A70G C71U | -0.243 |
| C27U C66A A69G A70G C71U | -0.191 |
| U2C G6U A43C C66U A69G A70G C71U | -0.352 |
| U2C A70G | 0.00112 |
| G1A U2G C27U C66A A70G | -0.25 |

| Variant | yeast fitness (ln) |
| --- | --- |
| G1A C27U A43C C46U C66A | -0.103 |
| G1A U2G G6A A43C C46U A70G C71U | -0.202 |
| G1A U2C G6A C46U A70U C71U | -0.00949 |
| G1A U2G C27U C46U C71U | -0.159 |
| G1A G6U A43C C46U C66A A70U C71U | -0.334 |
| A43C C46U A70U | -0.00645 |
| U2C G6U C46U C66A A69G A70G C71U | -0.0159 |
| U2C G6U C66U A69G A70U | -0.179 |
| G1A U2G G6U A43C A70G C71U | -0.323 |
| G1A C46U C66A A70U C71U | -0.171 |
| G1A U2C C46U A70G C71U | 0.000912 |
| G1A U2C G6U C27U A43C C66A A70G | -0.299 |
| C27U C71U | -0.0403 |
| G1A U2G G6U A43C C46U C66U A69G C71U | -0.393 |
| G1A C27U C46U C66U A69G A70G | -0.251 |
| G6U A43C C46U C71U | -0.193 |
| G1A U2C A70U | -0.096 |
| G1A U2C A43C A70G | -0.0553 |
| U2C G6U C27U A43C C66U A70U | -0.156 |
| U2C G6U C27U C46U C66U A70G C71U | -0.177 |
| G1A U2G C27U C46U C66A A69G A70G C71U | -0.247 |

| Variant | yeast fitness (ln) |
| --- | --- |
| U2C C27U C46U A69G | -0.319 |
| U2C G6U A43C C46U | -0.0413 |
| G6A C27U A43C C46U A69G A70G C71U | -0.306 |
| U2C G6A C27U A69G C71U | -0.0988 |
| G1A G6A A43C C66U A70G C71U | -0.377 |
| U2G A43C C46U C66U A69G A70G | -0.173 |
| G1A G6A C27U C46U C66A C71U | -0.11 |
| U2G G6A C27U A43C C66U | -0.113 |
| G1A G6U C27U A43C C66A A70G C71U | -0.411 |
| G6U C27U A43C A70U C71U | -0.445 |
| G1A U2C G6U A43C C46U A69G A70G | -0.126 |
| G6U C27U C46U C71U | -0.205 |
| G6A C27U A43C C46U C66A | -0.269 |
| U2G G6U C27U C66A A69G A70U C71U | -0.369 |
| U2G C27U C66U C71U | -0.194 |
| G1A G6A C27U C46U C66A A70G | -0.285 |
| U2G G6A C27U C46U A69G A70U | -0.133 |
| G1A U2C G6U C46U A69G A70U C71U | -0.249 |
| G1A U2C G6A C66U A70G C71U | -0.0113 |
| G1A U2G G6A A43C C46U C66U A69G A70U C71U | -0.425 |

Source: the RNAGym collection of RNA variant scans (doi:10.1038/s41586-018-0170-7)
